APJ antagonist = blocks the human apelin receptor APJ | P35414 | CHO-K1 APJ beta-arrestin complementation, luminescence | inhibition, % at 20 µM | 330,000 compounds, 0.32% hits | AID 2521;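 active = inhibition above about 40% at 20 µM, limit read from the data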;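 note: cells challenged with 10 nM apelin-13 agonist together with compound; plate controls were apelin-13 plus DMSO wells for no effect and DMSO wells lacking apelin-13 for full effect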
CXCR6 inh = CXCR6 (human) receptor inhibition. O00574. CHO-K1 PathHunter CXCR6 beta-arrestin, luminescence. inhibition, % at 20 µM. 360,000 compounds, 0.36% hits; in the data active = inhibition above about 34%, passing the limit was not always enough;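 note: antagonist mode with CXCL16 agonist at 10 nM final; 0% = 10 nM CXCL16 with DMSO and 100% = unstimulated wells without agonist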
Target sequence (O00574 whole entry, looked up): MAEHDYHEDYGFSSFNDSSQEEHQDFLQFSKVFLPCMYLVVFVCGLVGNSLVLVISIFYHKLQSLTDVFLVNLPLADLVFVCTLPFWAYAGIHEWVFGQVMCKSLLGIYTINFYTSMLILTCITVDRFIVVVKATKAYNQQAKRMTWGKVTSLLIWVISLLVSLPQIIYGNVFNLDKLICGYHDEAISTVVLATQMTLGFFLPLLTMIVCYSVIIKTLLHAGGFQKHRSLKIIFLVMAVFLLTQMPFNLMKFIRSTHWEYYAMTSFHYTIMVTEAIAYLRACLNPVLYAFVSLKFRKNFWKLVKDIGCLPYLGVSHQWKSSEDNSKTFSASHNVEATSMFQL
GAA850 FXN act = frataxin GAA850 promoter activation; HEK293 lucGAA850 FXN promoter luciferase reporter, 24 h; percent of 10 µM SAHA response; activation, % at 6 µM; 360,000 compounds, 0.56% hits; AID 540364;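 active = activation above the average of all compounds screened plus 3 SD, cutoff fixed separately per campaign, cut at about 7.5% in these data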;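 note: 0% = DMSO wells and 100% = 10 µM SAHA wells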
CCR6 antag = antagonists of human CCR6 receptor; P51684; CHO-K1 CCR6 PathHunter beta-arrestin, luminescence, CCL20-stimulated; inhibition, % at 20 µM; 340,000 compounds, 0.49% hits;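 active = compounds whose inhibition of the agonist-driven luminescence signal at 20 µM reaches about 50%, limit read from the data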;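 note: cells stimulated with CCL20 at 14 nM final; plate controls were DMSO with CCL20 for no effect and DMSO without agonist for full effect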
EBI2 antag = EBI2 (human) antagonism | P32249 | EBI2 beta-arrestin recruitment, luminescence, 7a,25-OHC stimulated | inhibition, % at 5 µM | 360,000 compounds, 0.81% hits | AID 651636; in the data active = inhibition above about 38%;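 note: enzyme fragment complementation signal reports receptor beta-arrestin coupling in cells; 0% = agonist plus DMSO wells and 100% = wells without agonist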
APJ ag = APJ receptor agonism. P35414. CHO-K1 APJ PathHunter beta-arrestin, luminescence; 0% DMSO wells, 100% apelin. activation, % at 20 µM. 330,000 compounds, 0.11% hits. AID 2520;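 active = activation more than six SD over the plate average, tested at 20 µM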;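 note: 0% = DMSO alone and 100% = apelin-13 at 10 nM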
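Test system: CHO-K1 APJ beta-arrestin complementation cell line. Amount: cell density 1000 per well. Controls: DMSO negative, 10 nM Apelin-13 positive. Signal: luminescent beta-gal fragment complementation, chemiluminescent substrate. Read-out basis: agonist-driven arrestin binding to APJ. Timing: compound stimulation 90 min at 25 °C, detection 60 min.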
Numbers without * were called inactive; x = no result shown. Rows were chosen to be rich in hits. Some 2% of all compounds tested hit in one or more screens of this group.

SMILES | APJ antagonist | CXCR6 inh | GAA850 FXN act | CCR6 antag | EBI2 antag | APJ ag
Cc1[nH][nH]c(=O)c1C(c1c(C)[nH][nH]c1=O)c1cn(Cc2ccc(Cl)c(Cl)c2)c2ccccc12 | x | 54* | -5 | 77* | 31 | x
COc1ccc(C(=O)Nc2nc(-c3ccc([N+](=O)[O-])cc3)c(-c3ccc(OC)cc3)s2)cc1 | -30 | 30 | 1 | 61* | 19 | -1
C[C@@]12C(=O)N(CC3CCCO3)CC(=O)N1[C@H]1c3cc(Cl)ccc3OC[C@@H]1[C@@H]2c1ccccc1 (some centres undefined) | -5 | -2 | 7 | 16 | 7 | -1
CCCCOc1ccc(C(=O)N2CCN(c3ccc(N4CCOCC4)nn3)CC2)cc1 | 12 | -2 | -1 | 9 | 7 | 4
O=c1n(Cc2ccccc2F)c2ccccc2n1Cc1ccccc1F | -1 | 22 | 4 | 36 | 14 | -7
COC(=O)C1=C(C(=O)OC)SC(=C2C(=S)C(C)(C)N(C(=O)CC(C)C)c3ccccc32)S1 | 37 | 31 | -2 | 49 | 56* | -1
Cc1ccc2[nH]c(O)c(N=Nc3nc4ccccc4s3)c2c1 | 30 | 42* | 1 | 49 | 18 | -7
COc1ccc([C@H]2CC(=O)C=C(c3cc4ccccc4s3)C2)cc1 | 4 | 6 | -1 | 10 | 63* | -4
CC(=O)/C=C\c1ccccc1OC(=O)c1cc2ccccc2oc1=O | 25 | 1 | 4 | 17 | -12 | -4
CCOC(=O)c1c(CSC(=N)N)n(C)c2cc(Br)c(OC(C)=O)cc12 | 22 | 10 | 6 | 15 | 11 | -2
O=C1CCC(C(=O)N2CCCCO2)CN1Cc1cccc(F)c1 (centres undefined) | 1 | -3 | 0 | 9 | -14 | -6
CC(C)c1c(O)ccc2c1CC[C@H]1C(C)(C)CCC[C@]21C | x | -4 | 1 | 48 | 53* | x
Cc1ccc(-c2cc3nc(-c4ccccc4)cc(N)n3n2)cc1 | 2 | 2 | 2 | -9 | 2 | -1
COc1ccc(C(=O)Nc2cc(C(=O)c3ccccc3)c(C)oc2=O)cc1 | 14 | 4 | 12* | 9 | 7 | -3
COc1cc2oc(=O)cc(CN3CCCCC3)c2cc1Cl | x | -5 | x | x | -6 | x
C=CCN(CC=C)c1cnn(-c2nc3ccccc3[nH]2)c(=O)c1Cl | -31 | 2 | 2 | -2 | -3 | -1
CCN(CC)c1ccc(N=Nc2nn(C)c(C)c2[N+](=O)[O-])cc1 | 55* | 39 | 5 | 64* | 20 | -7
CCNC(=O)C1CCCN(C(=O)c2ccccc2)CC1 (centres undefined) | x | -1 | 0 | x | -3 | x
O=C(c1cc2ccccc2oc1=O)N1CCN(Cc2ccc3c(c2)OCO3)CC1 | -25 | 4 | 3 | 12 | -12 | -1
CCCn1c(CNc2ccccc2O)nc2ccccc21 | -56 | 31 | -2 | 62* | -11 | 7
CC(OC(=O)c1ccc(S(C)(=O)=O)c([N+](=O)[O-])c1)C(=O)NC1C2CC3CC(C2)CC1C3 (centres undefined) | x | 11 | 2 | x | 65* | x
CN(CC(=O)Nc1n[nH]c(=S)s1)S(=O)(=O)c1cccc2cccnc12 | 1 | -16 | 0 | 0 | -1 | -2
O=C(c1cc(-c2ccco2)on1)N1CCN(C(c2ccccc2)c2ccccc2)CC1 | 20 | 17 | 1 | 18 | 91* | -5
O=C1/C(=C/c2ccc(O)cc2)SC(=S)N1Cc1cccnc1 | 47* | 20 | 0 | 45 | 31 | -8
O=c1[nH][nH]c(=O)c2nc(Nc3ccccc3)ncc12 | x | -4 | 1 | -3 | -5 | x
SMILES | APJ antagonist | CXCR6 inh | GAA850 FXN act | CCR6 antag | EBI2 antag | APJ ag
COc1ccc(C2CC(C(F)(F)F)n3ncc(C(=O)O)c3N2)cc1OC (centres undefined) | 8 | 1 | 4 | -6 | -6 | 0
Cc1cc(-c2ccccc2)nc(Nc2nc3c(C)cccc3c(=O)[nH]2)n1 | x | 0 | 1 | 3 | 20 | x
Cn1c(=O)c([N+](=O)[O-])c(Cl)c2ccccc21 | x | 88* | 3 | 101* | 16 | x
N#Cc1ccc(OCC(=O)N2CCN(c3ccc(C(F)(F)F)cn3)CC2)cc1 | -5 | -14 | 0 | -7 | 59* | 1
COc1cc(N2C(=O)C=CC2=O)c(OC)cc1Cl | 2 | 75* | 3 | x | 6 | -1
CCOc1ccc(C(=O)NC(=S)Nc2ccc(NC(=O)c3ccco3)c(C)c2)cc1[N+](=O)[O-] | 27 | 24 | -1 | 50* | 2 | -5
O=C1CC2(CCN(C(=O)c3ccc(F)cc3)CC2)Oc2ccccc21 | -55 | 2 | -1 | 6 | -4 | 4
COc1ccc(NS(=O)(=O)c2cc([N+](=O)[O-])ccc2N/N=C/c2c(C)[nH]c3ccccc23)cc1 | x | 35 | -1 | 58* | 30 | x
CCOC(=S)SCC(=O)Nc1nc(-c2ccc(Br)cc2)cs1 | 18 | 2 | 6 | -25 | 69* | -3
COc1ccc(C(=O)Nc2nc3ccccc3s2)c(OC)c1 | 6 | 3 | -14 | 5 | 50* | -2
Cc1ccc(S(=O)(=O)CCC(=O)c2cccc([N+](=O)[O-])c2)cc1 | 14 | 18 | 1 | 59* | -2 | -3
O=S(=O)(/C(=C\c1ccc(C(F)(F)F)cc1)c1nc2ccccc2[nH]1)c1ccccc1 | x | 23 | -2 | x | 45* | x
Cc1ccc(S(=O)(=O)CCC(=O)N(Cc2nnc(-c3ccc(Cl)cc3)o2)C2CC2)cc1 | -8 | -1 | 3 | 6 | 13 | -1
O=C1CCC/C=C/C[C@H](CC(=O)N(CCO)Cc2ccccc2)C(=O)N[C@@H](Cc2ccccc2)CO1 | 11 | 21 | 1 | 14 | 6 | -3
CC1(C(=O)Nc2ccccc2F)CCN1C(=O)Cc1ccc(-c2ccccc2)cc1 (centres undefined) | x | 6 | -3 | x | 8 | x
Cc1ccc(N2CCN(C(=O)C(=O)c3ccc4c(c3)OCO4)CC2)cc1 | x | x | x | x | 5 | x
CCOC(=O)c1ccc2nc3c(cc2c1)CCS3 | 16 | 0 | 12* | 17 | -19 | -4
CC(C)(C)c1nnc(N/N=C/c2ccccc2O)n(N)c1=O | -13 | -23 | -15 | 14 | 81* | 0
Cc1ccc(-c2nc3cnccn3c2Nc2c(C)cccc2C)o1 | -16 | 31 | 1 | 67* | 5 | 2
CN(Cc1ccccc1)C(=O)CC(=O)N(C)Cc1ccccc1 | 2 | 0 | 3 | 12 | -4 | 2
Oc1ccc(N=Nc2ccc3c(c2)OCO3)c2ccccc12 | 58* | x | x | x | x | -12

Screens (PubChem)
